Active and inactive are the calls of the source. No cut-off for these calls is given here.
What was measured:
[1] = system: MCF7; experiment: Antiproliferative activity against MCF7 cells after 72 hrs by MTT assay; format: functional, cell-based, Homo sapiens; details: Homo sapiens, MCF7, 72 h
How it was run: (§1)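 Cells cultured with each compound for three days; growth then read by the MTT colorimetric assay and reported as IC50 (µM).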

[2] = system: L1210; experiment: Antitumor activity in L1210 cells xenografted B6D2F1 mouse at 40 mg/kg, ip relative to control; format: functional; details: route intraperitoneal
How it was run: (§2)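 Mice grafted with L1210 leukaemia cells on day 0, then dosed i.p. four times weekly on days 1-4 and 8-11. Five mice per group. Outcome is %T/C, the median survival of treated over control. Kruskal-Wallis test followed by Dunn comparisons against control.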

[3] = system: L1210; experiment: Antitumor activity in L1210 cells xenografted B6D2F1 mouse at 80 mg/kg, ip relative to control; format: functional; details: route intraperitoneal; how it was run: as §2
[4] = Antiproliferative activity against U373MG cells after 72 hrs by MTT assay; format: functional, cell-based, Homo sapiens, U-373MG ATCC; details: Homo sapiens, U373 MG, 72 h; how it was run: as §1
[5] = system: Mus musculus; experiment: Hematotoxicity in ip dosed B6D2F1 mouse assessed as decrease in platelet count; format: organism-based; details: in vivo
How it was run: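 Healthy female B6D2F1 mice, 10 per group, dosed i.p. three times weekly for five weeks at two dose levels set relative to MTD. Vehicle DMSO/saline 5:95 v/v. Killed 3 days after the last dose; blood platelet, RBC and WBC counts taken with a Coulter counter.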

[6] = system: L1210; experiment: Antitumor activity in L1210 cells xenografted B6D2F1 mouse at 120 mg/kg, ip relative to control; format: functional; details: route intraperitoneal; how it was run: as §2
[7] = system: Mus musculus; experiment: Toxicity in B6D2F1 mouse at 120 mg/kg, ip; format: organism-based; design: dose 120 mg/kg, route intraperitoneal; details: in vivo
How it was run: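 Healthy female B6D2F1 mice, 10 per group, dosed i.p. in DMSO/saline (5:95 v/v) three times weekly for five weeks at two levels set relative to MTD; sacrificed 3 days after final dose; platelet, RBC and WBC counted by Coulter counter.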

[8] = Toxicity in ip dosed B6D2F1 mouse; format: organism-based; details: in vivo
How it was run: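 Acute MTD was set by a single i.p. dose to groups of three healthy female B6D2F1 mice, at 2.5, 5, 10, 20, 40, 80 and 160 mg/kg. The MTD is the dose just below the lowest dose that killed at least one mouse.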

[9] = Antiproliferative activity against Hs683 cells after 72 hrs by MTT assay; format: functional, cell-based, Homo sapiens, Hs 683; details: Homo sapiens, Hs 683, 72 h; how it was run: as §1
[10] = system: LoVo; experiment: Antiproliferative activity against LoVo cells after 72 hrs by MTT assay; format: functional, cell-based, Homo sapiens; details: Homo sapiens, LoVo, 72 h; how it was run: as §1
[11] = system: L1210; experiment: Antitumor activity in L1210 cells xenografted B6D2F1 mouse at 20 mg/kg, ip relative to control; format: functional; details: route intraperitoneal; how it was run: as §2
[12] = system: A549; experiment: Antiproliferative activity against A549 cells after 72 hrs by MTT assay; format: functional, cell-based, Homo sapiens; details: Homo sapiens, A549, 72 h; how it was run: as §1
[13] = system: HCT-15; experiment: Antiproliferative activity against HCT15 cells after 72 hrs by MTT assay; format: functional, cell-based, Homo sapiens; details: Homo sapiens, HCT-15, 72 h; how it was run: as §1
[14] = system: L1210; experiment: Antitumor activity in L1210 cells xenografted B6D2F1 mouse at 10 mg/kg, ip relative to control; format: functional; details: route intraperitoneal; how it was run: as §2
[15] = target: T1, DNA topoisomerase 1 (Homo sapiens) (UniProt P11387); experiment: Inhibition of human topoisomerase 1 by DNA unwinding test
T1 sequence (whole entry): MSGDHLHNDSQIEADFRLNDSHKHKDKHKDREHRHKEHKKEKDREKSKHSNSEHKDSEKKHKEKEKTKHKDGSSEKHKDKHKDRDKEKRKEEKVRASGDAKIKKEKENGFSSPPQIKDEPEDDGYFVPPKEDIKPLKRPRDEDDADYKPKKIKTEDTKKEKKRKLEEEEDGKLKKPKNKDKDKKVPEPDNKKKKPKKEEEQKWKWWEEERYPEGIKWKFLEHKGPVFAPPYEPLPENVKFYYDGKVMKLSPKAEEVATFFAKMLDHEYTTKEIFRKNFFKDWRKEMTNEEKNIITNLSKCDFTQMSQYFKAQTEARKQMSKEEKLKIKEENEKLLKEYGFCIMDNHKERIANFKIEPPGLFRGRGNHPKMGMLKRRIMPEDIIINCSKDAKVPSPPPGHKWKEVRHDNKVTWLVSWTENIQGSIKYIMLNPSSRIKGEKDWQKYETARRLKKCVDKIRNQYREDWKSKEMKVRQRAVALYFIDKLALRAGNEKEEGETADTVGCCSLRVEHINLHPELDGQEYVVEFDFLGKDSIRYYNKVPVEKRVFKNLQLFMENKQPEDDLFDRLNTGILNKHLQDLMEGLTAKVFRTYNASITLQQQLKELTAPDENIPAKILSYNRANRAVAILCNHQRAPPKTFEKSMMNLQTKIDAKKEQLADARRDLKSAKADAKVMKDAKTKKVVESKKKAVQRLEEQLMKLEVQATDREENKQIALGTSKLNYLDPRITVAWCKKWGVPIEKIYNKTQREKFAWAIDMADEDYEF
How it was run: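 DNA unwinding assay: relaxed pBR322 plasmid converted to supercoiled form in presence of topoisomerase I; compounds at final 4–32 µM (one up to 15–55 µM); ethidium bromide-stained agarose gels; UC50 taken as concentration shifting relaxed band to midpoint between supercoiled and relaxed states.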

[16] = target: DNA topoisomerase 2-alpha (Homo sapiens) (UniProt P11388); experiment: Inhibition of human topoisomerase 2-mediated kinetoplast DNA […] at 50 uM
Chain of DNA topoisomerase 2-alpha (Homo sapiens) (P11388 whole entry): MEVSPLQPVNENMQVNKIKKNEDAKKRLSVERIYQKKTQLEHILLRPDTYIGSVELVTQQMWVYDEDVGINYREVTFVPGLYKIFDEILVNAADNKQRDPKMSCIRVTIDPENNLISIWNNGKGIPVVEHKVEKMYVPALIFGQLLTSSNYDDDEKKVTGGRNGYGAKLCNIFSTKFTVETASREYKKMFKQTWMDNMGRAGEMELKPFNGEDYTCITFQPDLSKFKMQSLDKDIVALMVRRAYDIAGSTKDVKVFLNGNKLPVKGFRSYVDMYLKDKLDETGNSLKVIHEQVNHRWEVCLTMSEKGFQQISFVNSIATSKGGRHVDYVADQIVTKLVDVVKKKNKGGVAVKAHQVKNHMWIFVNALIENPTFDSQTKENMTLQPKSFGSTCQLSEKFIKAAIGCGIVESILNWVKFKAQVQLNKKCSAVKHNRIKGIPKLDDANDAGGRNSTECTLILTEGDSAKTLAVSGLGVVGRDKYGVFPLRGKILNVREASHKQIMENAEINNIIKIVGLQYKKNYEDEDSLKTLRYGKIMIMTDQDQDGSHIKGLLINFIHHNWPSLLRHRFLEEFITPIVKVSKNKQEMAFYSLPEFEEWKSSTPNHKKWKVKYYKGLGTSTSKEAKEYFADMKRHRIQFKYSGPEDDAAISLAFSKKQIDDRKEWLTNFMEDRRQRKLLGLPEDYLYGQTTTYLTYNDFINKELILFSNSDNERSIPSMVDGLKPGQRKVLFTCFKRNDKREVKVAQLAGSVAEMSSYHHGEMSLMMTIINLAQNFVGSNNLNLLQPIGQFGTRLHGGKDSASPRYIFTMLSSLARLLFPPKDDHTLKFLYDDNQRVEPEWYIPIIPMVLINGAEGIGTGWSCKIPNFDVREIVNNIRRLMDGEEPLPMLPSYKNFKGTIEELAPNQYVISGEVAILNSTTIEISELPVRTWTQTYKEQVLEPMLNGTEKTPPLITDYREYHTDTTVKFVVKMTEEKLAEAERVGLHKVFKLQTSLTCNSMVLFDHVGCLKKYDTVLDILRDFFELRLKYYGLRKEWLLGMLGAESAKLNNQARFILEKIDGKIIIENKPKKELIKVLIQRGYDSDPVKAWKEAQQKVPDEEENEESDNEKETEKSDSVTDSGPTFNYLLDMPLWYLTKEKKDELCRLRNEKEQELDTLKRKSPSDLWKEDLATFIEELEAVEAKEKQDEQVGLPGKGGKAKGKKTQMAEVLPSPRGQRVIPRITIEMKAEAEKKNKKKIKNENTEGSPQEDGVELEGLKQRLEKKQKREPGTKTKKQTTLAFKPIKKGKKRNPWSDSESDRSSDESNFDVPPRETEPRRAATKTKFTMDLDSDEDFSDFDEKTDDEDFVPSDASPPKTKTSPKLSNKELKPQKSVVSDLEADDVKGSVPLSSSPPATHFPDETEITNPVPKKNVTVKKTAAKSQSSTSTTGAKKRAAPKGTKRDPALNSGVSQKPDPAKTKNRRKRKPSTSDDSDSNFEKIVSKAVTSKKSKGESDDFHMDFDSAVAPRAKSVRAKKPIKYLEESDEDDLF
How it was run: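 Topoisomerase II strand-passage activity by kDNA decatenation; compounds at 50 µM; catenated networks stay in wells, decatenated kDNA enters ethidium bromide-stained agarose gel; no-enzyme and no-drug reactions as controls.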

[17] = species: Homo sapiens; experiment: Inhibition of human topoisomerase 2 at 50 uM by plasmid linearization assay
[18] = system: MCF7; experiment: Induction of apoptosis in human MCF7 cells assessed as p53 activation; format: functional, cell-based
How it was run: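 MCF-7 cells treated and p53 activation assessed by immunoblotting, with tubulin as loading control. Adriamycin (2.5 µM, 24 h) served as positive control.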

SMILES | IC50 [1] [µM] | Activity [2] [%] | Activity [3] [%] | IC50 [4] [µM] | Activity [5] | Activity [6] [%] | Activity [7] | MTD [8] [mg/kg] | IC50 [9] [µM] | IC50 [10] [µM] | Activity [11] [%] | IC50 [12] [µM] | IC50 [13] [µM] | Activity [14] [%] | UC50 [15] [µM] | Activity [16] | Activity [17] | Activity [18]
CN(C)CCN1C(=O)c2cccc3cc(/N=C\c4ccc5c(c4)OCO5)cc(c23)C1=O | > 10 | 165 | 288 | > 10 | Toxic | 41 | Toxic | 80 | > 10 | 8.3 | 150 | > 10 | 9 | 115 | – | – | – | –
CN(C)CCN1C(=O)c2cccc3cc(/N=C\c4cc(O)ccc4O)cc(c23)C1=O | – | – | – | – | – | – | – | – | – | – | – | – | – | – | 13 | Active | Active | Active
CN(C)CCN1C(=O)c2cccc3cc(NC(=O)NCCCl)cc(c23)C1=O | 3.9 | – | – | 1 | – | – | – | > 80 | 4.6 | 1.8 | 156 | 3 | 5.6 | – | – | – | – | –

— ChEMBL document CHEMBL1148725, “2,2,2-Trichloro-N-({2-[2-(dimethylamino)ethyl]-1,3-dioxo-2,3-dihydro-1H-benzo[de]isoquinolin- 5-yl}carbamoyl)acetamide (UNBS3157), a novel nonhematotoxic naphthalimide derivative with potent antitumor activity” (J Med Chem, 2007)
